Experimental data: ChEMBL document CHEMBL1137710, “Synthesis and in vitro antitumor activity of new quinoxaline derivatives” (2009)

Assays:
Format in all cases: functional
[1] = test system: K562; experiment: Growth inhibition of human K562 cells after 48 hrs by sulforhodamine B assay; conditions: K562, 48 h
Summary of the method: (§1)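 NCI 60-human-tumor-cell-line panel, with compounds tested over a 5-log dose range. Values are taken from dose-response curves as log10 molar concentrations: GI50 is 50% net growth inhibition, TGI is total growth inhibition, and LC50 is 50% net cell death.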

[2] = test system: NCI/ADR-RES; experiment: Growth inhibition of human NCI/ADR-RES cells after 48 hrs by sulforhodamine B assay; summary of the method: as §1
[3] = test system: UO-31; experiment: Growth inhibition of human UO31 cells after 48 hrs by sulforhodamine B assay; conditions: UO-31, 48 h
Summary of the method: (§2)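 Run in the NCI 60-human-tumour-cell-line panel, tested over a 5-log dose range. Dose–response curves gave three values per cell line, each as a log10 molar concentration: GI50 (50% inhibition of net cell growth), TGI (total inhibition of net growth) and LC50 (50% net cell death). The mean graph midpoint is the arithmetic mean over all lines, with insensitive lines entered at the highest concentration tested.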

[4] = test system: KM12; experiment: Growth inhibition of human KM12 cells after 48 hrs by sulforhodamine B assay; conditions: KM12, 48 h; summary of the method: as §1
[5] = test system: NCI-H522; experiment: Growth inhibition of human NCI-H522 cells after 48 hrs by sulforhodamine B assay; conditions: NCI-H522, 48 h; summary of the method: as §1
[6] = test system: SN12C; experiment: Growth inhibition of human SN12C cells after 48 hrs by sulforhodamine B assay; summary of the method: as §2
[7] = test system: SR; experiment: Growth inhibition of human SR cells after 48 hrs by sulforhodamine B assay; summary of the method: as §2
[8] = test system: A498; experiment: Growth inhibition of human A498 cells after 48 hrs by sulforhodamine B assay; conditions: A498, 48 h; summary of the method: as §1
[9] = test system: OVCAR-5; experiment: Growth inhibition of human OVCAR5 cells after 48 hrs by sulforhodamine B assay; conditions: OVCAR-5, 48 h; summary of the method: as §1
[10] = test system: HOP-62; experiment: Growth inhibition of human HOP62 cells after 48 hrs by sulforhodamine B assay; conditions: HOP-62, 48 h; summary of the method: as §1
[11] = test system: ACHN; experiment: Growth inhibition of human ACHN cells after 48 hrs by sulforhodamine B assay
[12] = test system: 786-0; experiment: Growth inhibition of human 786-0 cells after 48 hrs by sulforhodamine B assay; conditions: 786-0, 48 h; summary of the method: as §1
[13] = test system: OVCAR-3; experiment: Growth inhibition of human OVCAR-3 cells after 48 hrs by sulforhodamine B assay; conditions: OVCAR-3, 48 h; summary of the method: as §1
[14] = test system: T47D; experiment: Growth inhibition of human T47D cells after 48 hrs by sulforhodamine B assay; summary of the method: as §2
[15] = test system: NCI-H322M; experiment: Growth inhibition of human NCI-H322M cells after 48 hrs by sulforhodamine B assay; summary of the method: as §1
[16] = test system: SF-539; experiment: Growth inhibition of human SF539 cells after 48 hrs by sulforhodamine B assay; conditions: SF-539, 48 h; summary of the method: as §1
[17] = test system: LOX IMVI; experiment: Growth inhibition of human LOXIMVI cells after 48 hrs by sulforhodamine B assay; summary of the method: as §1
[18] = Growth inhibition of human Hs 578T cells after 48 hrs by sulforhodamine B assay; summary of the method: as §1
[19] = test system: SK-MEL-2; experiment: Growth inhibition of human SK-MEL-2 cells after 48 hrs by sulforhodamine B assay; conditions: SK-MEL-2, 48 h; summary of the method: as §1
[20] = test system: Malme-3M; experiment: Growth inhibition of human MALME-3M cells after 48 hrs by sulforhodamine B assay; summary of the method: as §1
[21] = test system: CCRF-CEM; experiment: Growth inhibition of human CCRF-CEM cells after 48 hrs by sulforhodamine B assay; summary of the method: as §1
[22] = test system: MOLT-4; experiment: Growth inhibition of human MOLT4 cells after 48 hrs by sulforhodamine B assay; conditions: MOLT-4, 48 h; summary of the method: as §1
[23] = test system: CAKI-1; experiment: Growth inhibition of human Caki1 cells after 48 hrs by sulforhodamine B assay; conditions: CAKI-1, 48 h; summary of the method: as §1
[24] = test system: HL-60(TB); experiment: Growth inhibition of human HL-60(TB) cells after 48 hrs by sulforhodamine B assay; conditions: HL-60, 48 h
Summary of the method: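 Tested only on compounds active in a three-line prescreen, in the NCI 60-human-tumour-cell-line panel over a 5-log dose range. Values come from dose–response curves as log10 molar GI50, the concentration inhibiting 50% net cell growth. Log10 TGI (total growth inhibition) and log10 LC50 (50% net cell death) were derived too. Mean graph midpoints include insensitive lines at the highest concentration tested.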

[25] = read-out: pLC50 (the source's name) (converted)

Nc1cc(N)c2nc(-c3ccccc3)c(Sc3ccc(Cl)c(Cl)c3)nc2c1
GI50 [1]: 15.8 µM
LC50 [1]: > 100 µM
TGI ([1]; read-out: pTGI (converted)): > 100 µM
GI50 [2]: 19.1 µM
CC50 [2, 25]: > 100 µM
TGI ([2]; read-out: pTGI (converted)): 60.3 µM
GI50 [3]: 3.8 µM
CC50 [3, 25]: > 100 µM
TGI ([3]; read-out: pTGI (converted)): > 100 µM
GI50 [4]: 11.2 µM
LC50 (50% net cell kill) [4]: > 100 µM
TGI ([4]; read-out: pTGI (converted)): > 100 µM
GI50 [5]: 7.59 µM
LC50 [5]: > 100 µM
TGI ([5]; read-out: pTGI (converted)): 33.9 µM
GI50 [6]: 7.59 µM
CC50 [6, 25]: 64.6 µM
TGI ([6]; read-out: pTGI (converted)): 23.4 µM
GI50 [7]: 4.68 µM
LC50 (concentration giving 50% net cell death) [7]: > 100 µM
TGI ([7]; read-out: pTGI (converted)): 35.5 µM
GI50 [8]: 17 µM
CC50 [8, 25]: 57.5 µM
TGI ([8]; read-out: pTGI (converted)): 30.9 µM
GI50 [9]: 38.9 µM
CC50 [9, 25]: 91.2 µM
TGI ([9]; read-out: pTGI (converted)): 58.9 µM
GI50 [10]: 12.3 µM
LC50 [10]: > 100 µM
TGI ([10]; read-out: pTGI (converted)): 77.6 µM
GI50 [11]: 1.7 µM
CC50 [11, 25]: 5.62 µM
TGI ([11]; read-out: pTGI (converted)): 3.09 µM
GI50 [12]: 23.4 µM
CC50 [12, 25]: > 100 µM
TGI ([12]; read-out: pTGI (converted)): 61.7 µM
GI50 [13]: 11.7 µM
CC50 [13, 25]: > 100 µM
TGI ([13]; read-out: pTGI (converted)): 46.8 µM
GI50 [14]: 13.2 µM
CC50 [14, 25]: > 100 µM
TGI ([14]; read-out: pTGI (converted)): > 100 µM
GI50 [15]: 7.08 µM
LC50 [15]: > 100 µM
TGI ([15]; read-out: pTGI (converted)): 35.5 µM
GI50 [16]: 14.5 µM
LC50 [16]: > 100 µM
TGI ([16]; read-out: pTGI (converted)): 41.7 µM
GI50 [17]: 7.41 µM
LC50 [17]: 72.4 µM
TGI ([17]; read-out: pTGI (converted)): 24.5 µM
GI50 [18]: 30.2 µM
CC50 [18, 25]: > 100 µM
TGI ([18]; read-out: pTGI (converted)): > 100 µM
GI50 [19]: 6.17 µM
CC50 [19, 25]: > 100 µM
TGI ([19]; read-out: pTGI (converted)): 30.9 µM
GI50 [20]: 19.5 µM
CC50 [20, 25]: > 100 µM
TGI ([20]; read-out: pTGI (converted)): 50.1 µM
GI50 [21]: 2.51 µM
LC50 [21]: > 100 µM
TGI ([21]; read-out: pTGI (converted)): > 100 µM
GI50 [22]: 4.07 µM
LC50 [22]: > 100 µM
TGI ([22]; read-out: pTGI (converted)): > 100 µM
GI50 [23]: 15.1 µM
CC50 [23, 25]: 89.1 µM
TGI ([23]; read-out: pTGI (converted)): 37.2 µM
GI50 [24]: 7.94 µM
LC50 [24]: > 100 µM
TGI ([24]; read-out: pTGI (converted)): > 100 µM
